One assay deals with MDA-MB-231. Nature of the assay: Cytotoxicity against human MDA-MB-231 cells assessed as cell viability after by MTT assay. Type of assay: functional. An outline of the steps:
(§1)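 MTT viability assay. MDA-MB-231 cells were seeded at 1 × 10⁴ cells/well and MCF-7 cells at 2 × 10⁴ cells/well, then held 24 h at 37 °C in 5% CO₂. Medium was replaced with treatments; vehicle controls received matched DMSO. After 72 h, MTT (10 mg/ml stock) was added for 2 h in the dark. Formazan was dissolved in DMSO and read at 550 nm. Viability relative to untreated control at 100 µM.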

The next assay concerns MCF7. Nature of the assay: Cytotoxicity against human MCF7 cells assessed as cell viability after by MTT assay. Type of assay: functional. Put shortly:
as §1

For assay [1], the target named is E3 ubiquitin-protein ligase XIAP (Homo sapiens, UniProt P98170). Nature of the assay: Binding affinity to XIAP BIR3-domain (unknown origin).

Activity calls are given as the source filed them. The calls are words filed in the database; no cut-off is given here. Square brackets hold non-standard residues; d marks the D form. Peptide text beside a SMILES is read from it. Phg = N[C@H](C(=O)O)c1ccccc1; NMeA = CN[C@@H](C)C(=O)O

Sequence of E3 ubiquitin-protein ligase XIAP (P98170 whole entry): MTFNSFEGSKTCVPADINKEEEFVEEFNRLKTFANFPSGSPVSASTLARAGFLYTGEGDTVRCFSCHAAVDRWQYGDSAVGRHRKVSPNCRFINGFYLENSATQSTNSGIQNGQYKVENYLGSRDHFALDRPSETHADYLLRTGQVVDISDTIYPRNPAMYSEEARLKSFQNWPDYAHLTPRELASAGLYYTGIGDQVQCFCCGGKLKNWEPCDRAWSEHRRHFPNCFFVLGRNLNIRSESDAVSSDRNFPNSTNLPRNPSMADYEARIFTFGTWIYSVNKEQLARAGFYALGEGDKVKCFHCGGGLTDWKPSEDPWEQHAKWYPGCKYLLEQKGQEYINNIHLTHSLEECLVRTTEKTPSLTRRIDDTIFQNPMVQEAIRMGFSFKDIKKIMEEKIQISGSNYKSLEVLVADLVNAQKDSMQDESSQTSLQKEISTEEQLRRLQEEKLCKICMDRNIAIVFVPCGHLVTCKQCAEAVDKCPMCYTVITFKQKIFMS

Consider `CN[C@@H](C)C(=O)N[C@H](C(=O)N1C[C@H](Oc2ccccc2)C[C@H]1C(=O)NC(c1ccccc1)c1ccccc1)C(C)(C)C`, for which the figures for the Activity in the assay with MDA-MB-231 and in the assay with MCF7 were 50.3% and 58.6%, respectively.
In the same order, the values of `CN[C@@H](C)C(=O)N[C@H](C(=O)N1C[C@H](Oc2ccccc2)C[C@H]1C(=O)N[C@@H]1CCCc2ccccc21)C(C)(C)C` are 58.1% and 70.8%.
On the same counts, the results for `CN[C@@H](C)C(=O)N[C@H](C(=O)N1C[C@H](c2ccccc2)C[C@H]1C(=O)NC(c1ccccc1)c1ccccc1)C(C)(C)C` are 50.1% and 62.3%.
On to `CN[C@@H](C)C(=O)N[C@H](C(=O)N1C[C@H](c2ccccc2)C[C@H]1C(=O)N[C@@H]1CCCc2ccccc21)C(C)(C)C`, for which the Activity in the assay with MDA-MB-231 is 54.6%; in the assay with MCF7, 79.4%.
Consider `CC(C)[C@H](NC(=O)[C@H](C)N)C(=O)N1CCC[C@H]1C(=O)N[C@H](C(=O)N[C@@H](Cc1ccc(O)cc1)C(N)=O)c1ccccc1` (H-AVP[Phg]Y-NH2), for which the Kd in assay [1] came out at 30 nM. The result in the assay on MDA-MB-231 and with MCF7 was inactive.
For `CN[C@@H](C)C(=O)N[C@H](C(=O)N1CCC[C@H]1C(=O)N[C@@H](Cc1ccccc1)C(=O)N[C@@H](Cc1ccc(O)cc1)C(N)=O)C(C)C` (H-[NMeA]VPFY-NH2), binding in assay [1] was characterised by a dissociation constant (Kd) of 40 nM. Besides, the outcome in the assay with MDA-MB-231 and in the assay with MCF7 was inactive.
In assay [1], H-AVPFY-NH2 displayed a dissociation constant Kd of 60 nM. Also, the result in the assay with MDA-MB-231 and in the assay with MCF7 was inactive.
